Experimental findings from PubChem BioAssay are described below.

One may read the viability as a read-out of living cells in per cent, often relative to untreated cells. In general, inhibition refers to the change of the read-out against control, counted positive when it falls.

Assay [1] can be described thus: Her2 expression decrease, cell viability multiplex – SKBR3 breast tumor cells, AlphaScreen, ATP viability, primary screen (AID 461;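 active = Her2 level under about 52% in both replicate screens, with viability over 70% of control, limit read from the data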;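 for Her2 level: lower value means less Her2 protein in the cells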;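 for viability: percent of carrier control wells set as 100% viability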). Particulars: SKBR3 Her2 protein level, 18-24 h, measured here: SKBR3 viability, ATP luminescence, at 10 µM. For orientation: In Alpha technology, singlet oxygen from a donor bead excites a nearby acceptor bead.
In assay [2] the target is Receptor tyrosine-protein kinase erbB-2 (Homo sapiens) (UniProt P04626). The assay is described as above. Conditions: 18-24 h, at 10 µM, stronger effect = lower value.
Chain of Receptor tyrosine-protein kinase erbB-2 (Homo sapiens) (P04626 whole entry, looked up): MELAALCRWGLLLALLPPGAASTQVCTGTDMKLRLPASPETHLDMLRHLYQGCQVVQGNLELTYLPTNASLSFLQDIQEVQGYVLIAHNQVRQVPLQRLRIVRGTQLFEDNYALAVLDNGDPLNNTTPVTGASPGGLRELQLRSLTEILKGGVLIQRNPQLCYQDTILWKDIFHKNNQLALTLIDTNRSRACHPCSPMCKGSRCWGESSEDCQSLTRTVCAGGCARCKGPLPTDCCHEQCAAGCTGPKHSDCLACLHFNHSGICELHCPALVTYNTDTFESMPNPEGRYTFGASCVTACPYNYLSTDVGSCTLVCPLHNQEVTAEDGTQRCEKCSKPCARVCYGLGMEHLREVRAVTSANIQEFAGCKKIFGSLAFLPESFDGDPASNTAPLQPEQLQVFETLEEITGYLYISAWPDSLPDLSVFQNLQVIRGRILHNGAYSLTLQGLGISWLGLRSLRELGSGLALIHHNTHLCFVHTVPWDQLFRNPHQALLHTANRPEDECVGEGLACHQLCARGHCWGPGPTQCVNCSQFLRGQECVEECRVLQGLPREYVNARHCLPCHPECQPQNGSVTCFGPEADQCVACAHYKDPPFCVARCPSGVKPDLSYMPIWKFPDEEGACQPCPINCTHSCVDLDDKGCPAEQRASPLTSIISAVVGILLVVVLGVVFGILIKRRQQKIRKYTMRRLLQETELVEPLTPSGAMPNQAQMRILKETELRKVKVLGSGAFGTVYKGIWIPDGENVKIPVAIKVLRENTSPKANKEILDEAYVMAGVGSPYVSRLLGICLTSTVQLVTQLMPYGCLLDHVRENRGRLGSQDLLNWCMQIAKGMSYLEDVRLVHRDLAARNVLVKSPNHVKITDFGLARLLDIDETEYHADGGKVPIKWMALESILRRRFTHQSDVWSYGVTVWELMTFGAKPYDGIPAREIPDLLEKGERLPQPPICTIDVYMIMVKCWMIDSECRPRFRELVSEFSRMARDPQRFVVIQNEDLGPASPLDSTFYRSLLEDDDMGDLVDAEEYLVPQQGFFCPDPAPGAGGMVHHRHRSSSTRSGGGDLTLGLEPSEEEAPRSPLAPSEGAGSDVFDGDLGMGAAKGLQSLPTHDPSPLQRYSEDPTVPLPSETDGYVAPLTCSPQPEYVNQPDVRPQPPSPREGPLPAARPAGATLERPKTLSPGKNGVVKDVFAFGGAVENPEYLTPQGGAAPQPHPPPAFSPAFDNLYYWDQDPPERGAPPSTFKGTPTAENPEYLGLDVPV
Assay [3] in a line: reduced viability of SK-BR-3 breast cancer cells – cell-based, 24 h, human, pilot screen (AID 572;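 active = viability at or below 10% of carrier control in both of two separate runs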;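 note: compound exposure lasted between 18 and 24 h rather than exactly 24 h; 100% = carrier-treated control wells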). Conditions: SK-BR-3 viability, CellTiter-Glo luminescence, at 10 µM, stronger effect = lower value.
The nature of assay [4]: HUVEC growth inhibition – cell-based, human, primary screen (AID 575;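 active = viability at or below 30% in both replicate assays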;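 note: 100% = median of untreated cell wells with 0.1% DMSO on each plate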). Particulars: HUVEC proliferation, CellTiter-Glo luminescence, 72 h; at 10 µM; stronger effect = lower value. The method, boiled down: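 Assay system: Primary human umbilical vein endothelial cells | Quantity: 1250 cells per well | Medium: Supplemented EBM, 2% fetal bovine serum | Detection: CellTiter-Glo luminescence measuring cellular ATP | Read-out: % viability vs DMSO wells | Plate: Collagen-coated 384-well format | Times: 72 h exposure, 37 °C, 5% CO2, 30 min RT equilibration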
A general note: In ATP-based viability assays light output follows the ATP content of the culture.

Assay [5] in a line: H69AR cell proliferation blockers – human, duplicate replicates, primary screen (AID 580).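 Note: 100% = mean luminescence of untreated wells and 0% = no signal.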 Conditions: H69AR lung tumor cells viability, ATP luminescence, 72 h; at 10 µM; stronger effect = lower value.
Assay [6] can be described thus: MRP1 drug-resistance reversers in H69AR cells – cell-based, doxorubicin co-treatment, pilot screen (AID 601;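 active = viability loss from added drug above about 55%, and viability with drug at most 40%, in both replicates, limit read from the data, passing the limit was not always enough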). Particulars: CellTiter-Glo, 72 h, at 10 µM; for differential viability (reversal): stronger effect = higher value.
Assay [7] is described as follows: yeast transport mutant growth inhibition pilot in 384-well plates, post-Golgi transport modulator project (AID 636; in the data active = inhibition above about 31%). Particulars: absorbance 615 nm, about 18 h, stronger effect = higher value.
Assay [8] can be described thus: growth suppression of yeast trafficking mutant, preliminary HTS, modulators of trafficking downstream of Golgi apparatus project, 1536-format plate, OD 615 nm (AID 637; in the data active = inhibition above about 30%). Conditions: yeast transport mutant growth, absorbance 615 nm, 18 h; stronger effect = higher value.
Where [9] appears, read: H69AR cells + 2 uM doxorubicin, measured here: viability with 2 uM doxorubicin, stronger effect = lower value.
The mark [10] stands for this setting: H69AR cells, compound alone cytotoxicity.

The structures appear in SMILES notation. Calls of active or inactive are those of the source.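 Rule for the calls, unless noted: active = viability at or under a set limit in both replicates, limit being median viability minus 3 SD (cut at about 48% in these data, passing the limit was not always enough); inconclusive = at or under the limit in just one replicate; inactive = at or above the limit in both replicates.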

As for `O=C(NC1CCCCCC1)C1c2ccccc2C(=O)N1Cc1cccnc1` (stereo not given), the viability in assay [1] is 108%; in assay [3] it was 108% (inactive); in assay [4], 74.3% (inactive); in assay [5] it was 90.1% (inactive); in assay [6] (setting [9]) it was 103%; in assay [6] (setting [10]) it was 90.1%. Moreover, the Her2 level in assay [2] is 99.5% (inactive). In addition, the differential viability (reversal) in assay [6] (H69AR cells + 2 uM doxorubicin) is -12.5% (inactive). Further, the inhibition in assay [7] was 0.13% (inactive); in assay [8], -7.3% (inactive).

In the case of `O=c1c(CN2CCN(Cc3ccccc3)CC2)coc2ccc(Cl)cc12`, the viability is 90% in assay [1]; 90% (inactive) in assay [3]; 100% (inactive) in assay [4]; 95.7% (inactive) in assay [5]; 83.3% in assay [6] (setting [9]); 95.7% in assay [6] (setting [10]). For the same compound, the Her2 level in assay [2] is 85.5% (inactive). The differential viability (reversal) in assay [6] (H69AR cells + 2 uM doxorubicin) was 12.5% (inactive). Moreover, the inhibition in assay [7] is -4.81% (inactive); in assay [8] it was -6.89% (inactive).

On to `CCOC(=O)c1oc2ccccc2c1NC(=O)COC`, for which the viability in assay [1] was 108%; in assay [3], 108% (inactive); in assay [4] it was 99.5% (inactive); in assay [5] it was 102% (inactive); in assay [6] (setting [9]), 93.2%; in assay [6] (setting [10]), 102%. For the same compound, in assay [2], the Her2 level is 91.5% (inactive). Also, the differential viability (reversal) in assay [6] (H69AR cells + 2 uM doxorubicin) is 9.07% (inactive). For the same compound, the inhibition is -4.73% (inactive) in assay [7] and -3.93% (inactive) in assay [8].

As to `Cc1cc2c(=O)n(Cc3ccco3)c(SCC(=O)NCc3ccco3)nc2s1`, the viability is 100% in assay [1]; 100% (inactive) in assay [3]; 93.7% (inactive) in assay [4]; 81.2% (inactive) in assay [5]; 76.4% in assay [6] (setting [9]); 81.2% in assay [6] (setting [10]). In addition, the Her2 level in assay [2] is 88% (inactive). In addition, the differential viability (reversal) in assay [6] (H69AR cells + 2 uM doxorubicin) was 4.87% (inactive). Moreover, the inhibition in assay [7] was -4% (inactive); in assay [8], 1.9% (inactive).

Turning to `CCCCCOC(=O)C1=C(C)N(C)C(=O)NC1c1cc(Br)c(O)c(OC)c1` (stereo not given), the viability in assay [1] was 114%; in assay [3], 114% (inactive); in assay [4], 72.7% (inactive); in assay [5], 83.2% (inactive); in assay [6] (setting [9]), 86.5%; in assay [6] (setting [10]), 83.2%. Also, the Her2 level in assay [2] is 106% (inactive). Further, the differential viability (reversal) in assay [6] (H69AR cells + 2 uM doxorubicin) is -3.32% (inactive). Moreover, the inhibition in assay [7] is -7.14% (inactive); in assay [8] it was -7.62% (inactive).

Turning to `Cc1noc(C)c1S(=O)(=O)Nc1c(C)n(C)n(-c2ccccc2)c1=O`, the viability in assay [1] was 108%; in assay [3], 108% (inactive); in assay [4] it was 104% (inactive); in assay [5], 98.4% (inactive); in assay [6] (setting [9]), 90.3%; in assay [6] (setting [10]), 98.4%. Also, the Her2 level in assay [2] was 99% (inactive). Further, the differential viability (reversal) in assay [6] (H69AR cells + 2 uM doxorubicin) is 8.05% (inactive). For the same compound, the inhibition was -5.13% (inactive) in assay [7] and -1.11% (inactive) in assay [8].

Take `CCOC(=O)c1c(C)[nH]c(C(=O)Cn2c(=O)oc3ccccc32)c1C`: the viability in assay [1] was 102%; in assay [3], 102% (inactive); in assay [4] it was 108% (inactive); in assay [5], 89.5% (inactive); in assay [6] (setting [9]), 86.6%; in assay [6] (setting [10]) it was 89.5%. Moreover, in assay [2], the Her2 level is 93.5% (inactive). Moreover, in assay [6] (H69AR cells + 2 uM doxorubicin), the differential viability (reversal) is 2.91% (inactive). The inhibition in assay [7] is -3.97% (inactive); in assay [8] it was 0.33% (inactive).

Consider `Cc1cc(NC(=O)COC(=O)c2cccc(S(=O)(=O)N3CCOCC3)c2)no1`, for which the viability in assay [1] is 112%; in assay [3], 112% (inactive); in assay [4], 92.4% (inactive); in assay [5] it was 91.1% (inactive); in assay [6] (setting [9]), 84.8%; in assay [6] (setting [10]), 91.1%. For the same compound, in assay [2], the Her2 level is 88% (inactive). Further, the differential viability (reversal) in assay [6] (H69AR cells + 2 uM doxorubicin) was 6.37% (inactive). Also, the inhibition was -5% (inactive) in assay [7] and 1.9% (inactive) in assay [8].

Regarding `O=C(c1cc2cc(Cl)cc(Cl)c2oc1=O)N1CCOCC1`, the viability in assay [1] is 76%; in assay [3], 76% (inactive); in assay [4] it was 96% (inactive); in assay [5] it was 88.4% (inactive); in assay [6] (setting [9]) it was 87.7%; in assay [6] (setting [10]) it was 88.4%. Also, the Her2 level in assay [2] is 82.5% (inactive). For the same compound, the differential viability (reversal) in assay [6] (H69AR cells + 2 uM doxorubicin) is 0.725% (inactive). The values for the inhibition in assay [7] and in assay [8] were -6.35% (inactive) and 3.44% (inactive), respectively.

On to `Cc1ccc(S(=O)(=O)N2CCC(C(=O)N3CCC[C@H]3C(=O)NCc3ccccc3)CC2)cc1`, for which the viability is 117% in assay [1]; 117% (inactive) in assay [3]; 101% (inactive) in assay [4]; 90.8% (inactive) in assay [5]; 96.2% in assay [6] (setting [9]); 90.8% in assay [6] (setting [10]). Besides, in assay [2], the Her2 level was 103% (inactive). Further, the differential viability (reversal) in assay [6] (H69AR cells + 2 uM doxorubicin) is -5.42% (inactive). Also, the inhibition in assay [7] is -4.81% (inactive); in assay [8], -0.66% (inactive).

As for `COc1ccc(N2CCN(C(=O)CSc3nnc4n3C(C)(C)Cc3ccccc3-4)CC2)cc1`, the viability is 96% in assay [1]; 96% (inactive) in assay [3]; 84.3% (inactive) in assay [4]; 88.7% (inactive) in assay [5]; 93.1% in assay [6] (setting [9]); 88.7% in assay [6] (setting [10]). Besides, the Her2 level in assay [2] was 100% (inactive). Moreover, in assay [6] (H69AR cells + 2 uM doxorubicin), the differential viability (reversal) is -4.46% (inactive). Also, the inhibition in assay [7] was -5.79% (inactive); in assay [8], -1.61% (inactive).

Consider `Cc1nnc(C)c2c(C)n(-c3ccc(Br)cc3)c(C)c12`, for which the viability in assay [1] was 110%; in assay [3], 110% (inactive); in assay [4], 92.3% (inactive); in assay [5] it was 104% (inactive); in assay [6] (setting [9]), 87.2%; in assay [6] (setting [10]) it was 104%. The Her2 level in assay [2] is 110% (inactive). In addition, the differential viability (reversal) in assay [6] (H69AR cells + 2 uM doxorubicin) is 17.2% (inactive). Besides, the inhibition in assay [7] is -7.07% (inactive); in assay [8], 1.61% (inactive).

As for `CN(C)c1ccc(NC(=O)c2cc3c(=O)n4ccccc4nc3n2C)cc1`, the viability in assay [1] is 87.5%; in assay [3], 87.5% (inactive); in assay [4], 97.8% (inactive); in assay [5] it was 80.3% (inactive); in assay [6] (setting [9]) it was 83.8%; in assay [6] (setting [10]) it was 80.3%. The Her2 level in assay [2] was 72.5% (inactive). In assay [6] (H69AR cells + 2 uM doxorubicin), the differential viability (reversal) is -3.47% (inactive). Also, the inhibition was -0.54% (inactive) in assay [7] and 14.1% (inactive) in assay [8].

As to `O=S(=O)(NCc1ccccc1)c1ccc2c(c1)OCCO2`, the viability in assay [1] was 124%; in assay [3], 124% (inactive); in assay [4], 97.1% (inactive); in assay [5], 76.8% (inactive); in assay [6] (setting [9]), 84.2%; in assay [6] (setting [10]), 76.8%. In addition, the Her2 level in assay [2] was 110% (inactive). Also, the differential viability (reversal) in assay [6] (H69AR cells + 2 uM doxorubicin) is -7.4% (inactive). The inhibition is -3.9% (inactive) in assay [7] and -2.7% (inactive) in assay [8].
